ChEMBL document CHEMBL1154211, “Curcumin inhibits ACTH- and angiotensin II-stimulated cortisol secretion and Ca(v)3.2 current” (J Nat Prod, 2009)
Active and inactive are the calls of the source. The calls are words filed in the database; no cut-off is given here.

Experiments:
AZF [1] = experiment: Inhibition of Cav3.2 channel in bovine AZF cells at 10 uM by cell patch clamp assay; assay type: cell-based; details: Bos taurus
In short: (§1)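 Whole-cell T-type Ca2+ currents were recorded from bovine AZF cells 2–12 h after plating (10–15 pF, <15 µm). The pipette held CsCl/BAPTA/MgATP at pH 7.2, and the bath held TEA-Cl with 20 mM Ca2+ at pH 7.4. Current was recorded in standard saline, then the cell was superfused with 5, 10 or 20 µM curcumin, and % inhibition of current amplitude was measured (n = 4–6).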

[2] = Inhibition of 8CPT-cAMP-induced cortisol secretion in bovine AZF cells at 10 uM after 24 hrs by EIA; assay type: functional; details: Bos taurus
In short: (§2)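 Bovine adrenal zona fasciculata cells from 2–3-yr steers were plated on fibronectin-coated dishes in DMEM/F12 with 10% FBS and antioxidants for 24 h. They were then switched to serum-free DMEM/F12 with BSA, ascorbate, tocopherol, insulin and transferrin, and treated with 250 µM 8CPT-cAMP ± curcumin (1–20 µM). Medium cortisol was measured by EIA in duplicate from duplicate samples, as mean ± SEM.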

[3] = Inhibition of ACTH-stimulated cortisol secretion in bovine AZF cells after 3 hrs by EIA; assay type: functional, Bos taurus
[4] = Inhibition of ACTH-stimulated cortisol secretion in bovine AZF cells after 24 hrs by EIA; assay type: functional, Bos taurus
[5] = Inhibition of Ang2-stimulated cortisol secretion in bovine AZF cells at 20 uM after 2 hrs by EIA; details: Bos taurus
[6] = Inhibition of 8CPT-cAMP-induced cortisol secretion in bovine AZF cells at 10 uM after 1 hr by EIA; assay type: functional; details: Bos taurus; in short: as §2
[7] = target: T1, Potassium channel subfamily K member 2 (Bos taurus, UniProt Q8HY88); experiment: Inhibition of TREK-1 K(+) channel in bovine AZF cells; assay type: cell-based
T1 sequence (Q8HY88 whole entry): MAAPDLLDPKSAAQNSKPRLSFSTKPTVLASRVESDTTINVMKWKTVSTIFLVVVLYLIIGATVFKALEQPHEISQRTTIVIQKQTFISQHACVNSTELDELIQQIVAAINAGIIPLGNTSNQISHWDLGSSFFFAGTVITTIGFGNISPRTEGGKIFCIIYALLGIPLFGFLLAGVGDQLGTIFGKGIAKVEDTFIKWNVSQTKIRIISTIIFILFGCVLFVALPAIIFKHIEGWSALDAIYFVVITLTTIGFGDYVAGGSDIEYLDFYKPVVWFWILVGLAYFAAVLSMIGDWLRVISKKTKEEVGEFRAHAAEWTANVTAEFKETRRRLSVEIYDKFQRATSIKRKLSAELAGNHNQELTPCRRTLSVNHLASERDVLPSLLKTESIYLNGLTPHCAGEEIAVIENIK

[8] = Inhibition of ACTH-stimulated cortisol secretion in bovine AZF cells at 10 uM after 0.5 hrs by EIA; assay type: functional; details: Bos taurus
In short: (§3)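 AZF cells were taken from steer adrenals and plated 24 h on fibronectin in serum-containing DMEM/F12 with antioxidants, then moved to serum-free supplemented DMEM/F12. They were exposed to ACTH(1–24) ± curcumin (1–20 µM) for 0.5, 2 or 24 h. Collected media were assayed for cortisol by EIA, in duplicate from duplicate samples, as mean ± SEM.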

[9] = Inhibition of ACTH-stimulated cortisol secretion in bovine AZF cells at 10 uM after 2 4 hrs by EIA; assay type: functional; details: Bos taurus; in short: as §3
AZF [10] = experiment: Inhibition of Cav3.2 channel in bovine AZF cells at 20 uM by cell patch clamp assay; assay type: cell-based; details: Bos taurus; in short: as §1
[11] = Induction of cortisol secretion in bovine AZF cells at 20 uM after 0.5 to 24 hrs by EIA relative to control; assay type: functional, Bos taurus
In short: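 AZF cells from adrenal glands of 2–3 yr steers were plated 24 h on fibronectin in DMEM/F12 with 10% FBS, tocopherol, selenite and ascorbate. Medium was then switched to serum-free DMEM/F12 with BSA, ascorbate, tocopherol, insulin and transferrin, with or without compound, at 37 °C. Media were collected at 0.5, 2 and 24 h, and cortisol was measured by EIA (duplicates of duplicate samples, mean ± SEM).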

[12] = Inhibition of ACTH-induced StAR mRNA expression in bovine AZF cells at 10 uM after 24 hrs using [alpha32P]dCTP labeled probes by Northern blot analysis; assay type: functional; details: Bos taurus
In short: (§4)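 Steer AZF cells ((5–8) × 10^6 per dish, fibronectin-coated) were plated 24 h with serum, then held in serum-free supplemented DMEM/F12. They were preincubated 10 min with curcumin (10 µM), then given 2 nM ACTH for 24 h. Total RNA (10 µg/lane) was run on a denaturing gel and Northern blotted with bovine CYP11a1 or StAR probes. Bands were quantified by phosphorimaging as % control, with 18S rRNA as loading reference and ≥2 experiments.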

AZF [13] = experiment: Inhibition of 8CPT-cAMP-induced cortisol secretion in bovine AZF cells at 1 to 20 uM after 1 hr by EIA; assay type: functional, cell-based; details: Bos taurus; in short: as §2
[14] = Inhibition of ACTH-stimulated cortisol secretion in bovine AZF cells at 10 uM after 2 hrs by EIA; assay type: functional; details: Bos taurus; in short: as §3
AZF [15] = experiment: Inhibition of ACTH-stimulated cortisol secretion in bovine AZF cells at 1 to 20 uM after 0.5 hrs by EIA; assay type: functional, cell-based; details: Bos taurus; in short: as §3
AZF [16] = experiment: Inhibition of Cav3.2 channel in bovine AZF cells at 5 uM by cell patch clamp assay; assay type: cell-based; details: Bos taurus; in short: as §1
[17] = Inhibition of ACTH-induced CYP11a1 mRNA expression in bovine AZF cells at 10 uM after 24 hrs using [alpha32P]dCTP labeled probes by Northern blot analysis; assay type: functional; details: Bos taurus; in short: as §4

Q: Which inhibition (AZF [1]) does the source give for COc1cc(/C=C/C(=O)CC(=O)/C=C/c2ccc(O)c(OC)c2)ccc1O [CURCUMIN] here?
A: 41%

Q: And the inhibition at 10 µM [2]?
A: 96.8%

Q: What about the “inhibition (INH)” value [3] of the same molecule?
A: 89%

Q: What about the “inhibition (INH)” value [4] of the same molecule?
A: 92%

Q: And the inhibition at 20 µM [5]?
A: 94.5%

Q: And the inhibition at 10 µM [6]?
A: 92.9%

Q: What about the IC50 [7] of the same molecule?
A: 930 nM

Q: And the inhibition at 10 µM [8]?
A: 81.1%

Q: What about the inhibition at 10 µM [9] of the same molecule?
A: 91%

Q: And the inhibition (AZF [10])?
A: 53.3%

Q: And the “fold change (FC)” value [11]?
A: 2

Q: And the inhibition at 10 µM [12]?
A: 99%

Q: And the inhibition (AZF [13])?
A: Active

Q: And the inhibition at 10 µM [14]?
A: 92.4%

Q: What about the inhibition (AZF [15]) of the same molecule?
A: Active

Q: And the inhibition (AZF [16])?
A: 31.9%

Q: And the inhibition at 10 µM [17]?
A: 59%
